Test results taken from ChEMBL document CHEMBL1944612, “Structural modification of ginsenoside Rh(2) by fatty acid esterification and its detoxification property in antitumor” (Bioorg Med Chem Lett, 2012).

How the values were obtained:
Mus musculus [1] = experiment: Immunostimulatory activity in Kunming mouse xenografted with […] cells assessed as change in spleen mass at 10 mg/kg, po qd for 10 days (reference value: 6.61 +/- 1.84 mg/kg); assay type: functional
Mus musculus [2] = experiment: Immunostimulatory activity in Kunming mouse xenografted with […] cells assessed as change in spleen mass at 5 mg/kg, po qd for 10 days (reference value: 6.61 +/- 1.84 mg/kg); assay type: functional
H22 (Mus musculus) = experiment: Antitumor activity against mouse H22 cells xenografted in Kunming mouse assessed as reduction in tumor weight at 5 mg/kg, po qd for 10 days; details: 240 h
[3] = Growth inhibition of human QSG7701 cells after 48 hrs by MTT assay; details: QSG7701, 48 h
How it was run: (§1)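 QSG-7701 human hepatocytes seeded at 5×10^3 cells/mL in 96-well plates. Compounds were dissolved in DMSO and diluted in RPMI 1640 (final DMSO <0.1%), in triplicate, for 48 h. MTT (5 mg/mL stock) was added for 2 h, and formazan was dissolved in DMSO. OD was read at 570 nm (450 nm reference). IC50 is the concentration giving 50% absorbance reduction versus vehicle control.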

Mus musculus [4] = experiment: Immunostimulatory activity in Kunming mouse xenografted with […] cells assessed as change in thymus mass at 10 mg/kg, po qd for 10 days (reference value: 1.83 +/- 0.85 mg/kg); assay type: functional
Mus musculus [5] = experiment: Toxicity in Kunming mouse xenografted with […] cells assessed as change in body weight at 20 mg/kg, po qd for 10 days (reference value: 24.8 +/- 1.1 g); assay type: organism-based; design: dose 20 mg/kg, route oral; details: in vivo, 240 h
[6] = Growth inhibition of human QSG7701 cells at 50 uM after 48 hrs by MTT assay; details: read-out: GI; how it was run: as §1
Mus musculus [7] = experiment: Immunostimulatory activity in Kunming mouse xenografted with […] cells assessed as change in thymus mass at 5 mg/kg, po qd for 10 days (reference value: 1.83 +/- 0.85 mg/kg); assay type: functional
H22 = experiment: Antitumor activity against human H22 cells xenografted in Kunming mouse assessed as reduction in tumor volume at 20 mg/kg, po qd for 10 days; details: 240 h, read-out: INH
Mus musculus [8] = experiment: Toxicity in Kunming mouse xenografted with human H22 cells assessed as change in body weight at 20 mg/kg, po qd for 10 days (reference value: 23.4 +/- 2.8 g); assay type: organism-based; design: dose 20 mg/kg, route oral; details: in vivo, 240 h

| SMILES | Activity (Mus musculus [1]) [mg/g] | Activity (Mus musculus [2]) [mg/g] | inhibition in vivo at 5 mg/kg (H22 (Mus musculus)) [%] | IC50 [3] [µM] | Activity (Mus musculus [4]) [mg/g] | Activity (Mus musculus [5]) [g] | inhibition at 48 h, 50 µM [6] [%] | Activity (Mus musculus [7]) [mg/g] | inhibition in vivo at 20 mg/kg (H22) [%] | Activity (Mus musculus [8]) [g] |
| --- | --- | --- | --- | --- | --- | --- | --- | --- | --- | --- |
| CCCCCCCC(=O)OC[C@H]1O[C@@H](O[C@H]2CC[C@]3(C)[C@H]4C[C@@H](OC(=O)CCCCCCC)[C@@H]5[C@@H]([C@@](C)(O)CCC=C(C)C)CC[C@@]5(C)[C@]4(C)CC[C@H]3C2(C)C)[C@H](O)[C@@H](O)[C@@H]1O | 6.31 | 5.27 | 52 | 80.5 | 3.42 | 27.1 | 18 | 2.15 |  |  |
| O=P1(N(CCCl)CCCl)NCCCO1 (configuration not stated) [CYCLOPHOSPHAMIDE ANHYDROUS] |  |  |  |  |  |  |  |  | 72 |  |
| CC(C)=CCC[C@](C)(O)[C@H]1CC[C@]2(C)[C@@H]1[C@H](O)C[C@@H]1[C@@]3(C)CC[C@H](O[C@@H]4O[C@H](CO)[C@@H](O)[C@H](O)[C@H]4O)C(C)(C)[C@@H]3CC[C@]12C [GINSENOSIDE RH2] | 5.35 | 5.48 | 53 | 37.3 | 2.09 |  | 83 | 2.25 |  | 23.2 |
